Experimental data reported in ChEMBL document CHEMBL4732196, “Structural optimization towards promising β-methyl-4-acrylamido quinoline derivatives as PI3K/mTOR dual inhibitors for anti-cancer therapy: The in vitro and in vivo biological evaluation” (Eur J Med Chem, 2021).
Activity calls are given as the source filed them. No cut-off for these calls is given here.

Assays:
U-87 MG = assay: Growth inhibition of human U87MG cells after 72 hrs by sulforhodamine B assay; type: functional, U-87MG ATCC
[1] = target: Phosphatidylinositol 4,5-bisphosphate 3-kinase catalytic subunit beta isoform (Homo sapiens, UniProt P42338); assay: Inhibition of PI3Kbeta (unknown origin) using PIP2 as substrate measured after 1 hr by ADP-glo assay
[2] = target: Phosphatidylinositol 4,5-bisphosphate 3-kinase catalytic subunit gamma isoform (Homo sapiens, UniProt P48736); assay: Inhibition of recombinant human full-length His-tagged PI3Kgamma expressed in baculovirus expression system using PIP2 as substrate measured after 1 hr by ADP-glo assay
[3] = target: Ankyrin repeat and protein kinase domain-containing protein 1 (Homo sapiens) (UniProt Q8NFD2); assay: Inhibition of human partial length ANKK1 (M1 to A305 residues) expressed in bacterial system assessed as residual activity at 10 uM by kinome scan method relative to control
Summary of the method: (§1)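 KINOMEscan binding assay, test compound at 10 μM against a 52-kinase panel. % Ctrl = (compound signal − positive control signal)/(negative control signal − positive control signal) × 100, with DMSO as negative control (100%) and a positive control (0%).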

[4] = target: Cyclin-dependent kinase-like 1 (Homo sapiens) (UniProt Q00532); assay: Inhibition of human partial length CDKL1 (M1 to I358 residues) expressed in bacterial system assessed as residual activity at 10 uM by kinome scan method relative to control; summary of the method: as §1
[5] = target: Ephrin type-B receptor 6 (Homo sapiens) (UniProt O15197); assay: Inhibition of human partial length EPHB6 (Q634 to P948 residues) expressed in mammalian expression system assessed as residual activity at 10 uM by kinome scan method relative to control; summary of the method: as §1
[6] = target: Mitogen-activated protein kinase 4 (Homo sapiens) (UniProt P31152); assay: Inhibition of human partial length ERK4 (M1 to L365 residues) expressed in mammalian expression system assessed as residual activity at 10 uM by kinome scan method relative to control; summary of the method: as §1
[7] = target: Serine/threonine-protein kinase/endoribonuclease IRE1 (Homo sapiens) (UniProt O75460); assay: Inhibition of human partial length ERN1 (S551 to E852 residues) expressed in mammalian expression system assessed as residual activity at 10 uM by kinome scan method relative to control; summary of the method: as §1
[8] = target: Cyclin-G-associated kinase (Homo sapiens) (UniProt O14976); assay: Inhibition of human partial length GAK (G13 to Y338 residues) expressed in bacterial expression system assessed as residual activity at 10 uM by kinome scan method relative to control; summary of the method: as §1
[9] = target: Dual specificity mitogen-activated protein kinase kinase 5 (Homo sapiens) (UniProt Q13163); assay: Inhibition of human partial length MEK5 (L98 to P448 residues) expressed in mammalian expression system assessed as residual activity at 10 uM by kinome scan method relative to control; summary of the method: as §1
[10] = target: T1, Serine/threonine-protein kinase mTOR (Homo sapiens, UniProt P42345); assay: Inhibition of human partial length mTOR (L1382 to W2549 residues) expressed in mammalian expression system assessed as residual activity at 10 uM by kinome scan method relative to control
Summary of the method: (§2)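 KINOMEscan competitive binding screen at 10 μM test compound against a 52-kinase panel. Output is % Ctrl = (test signal − positive control signal)/(negative control signal − positive control signal) × 100. DMSO is the negative control (100%) and the positive control is set to 0%.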

[11] = target: Serine/threonine-protein kinase Nek10 (Homo sapiens) (UniProt Q6ZWH5); assay: Inhibition of human partial length NEK10 (L488 to R809 residues) expressed in mammalian expression system assessed as residual activity at 10 uM by kinome scan method relative to control; summary of the method: as §1
[12] = target: Cyclin-dependent kinase 14 (Homo sapiens) (UniProt O94921); assay: Inhibition of human full length PFTK1 (M1 to H451 residues) expressed in bacterial expression system assessed as residual activity at 10 uM by kinome scan method relative to control; summary of the method: as §1
[13] = target: Phosphatidylinositol 4-phosphate 5-kinase type-1 alpha (Homo sapiens) (UniProt Q99755); assay: Inhibition of human full length PIP5K1A (M1 to H562 residues) expressed in bacterial expression system assessed as residual activity at 10 uM by kinome scan method relative to control; summary of the method: as §1
[14] = target: Phosphatidylinositol 4-phosphate 5-kinase type-1 gamma (Homo sapiens) (UniProt O60331); assay: Inhibition of human full length PIP5K1C (M1 to H562 residues) expressed in bacterial expression system assessed as residual activity at 10 uM by kinome scan method relative to control; summary of the method: as §1
[15] = target: Phosphatidylinositol 5-phosphate 4-kinase type-2 beta (Homo sapiens) (UniProt P78356); assay: Inhibition of human full length PIP5K2B (M1 to T416 residues) expressed in bacterial expression system assessed as residual activity at 10 uM by kinome scan method relative to control; summary of the method: as §1
[16] = target: Membrane-associated tyrosine- and threonine-specific cdc2-inhibitory kinase (Homo sapiens) (UniProt Q99640); assay: Inhibition of human partial length PKMYT1 (A88 to G366 residues) expressed in bacterial expression system assessed as residual activity at 10 uM by kinome scan method relative to control; summary of the method: as §2
[17] = target: Receptor-interacting serine/threonine-protein kinase 1 (Homo sapiens) (UniProt Q13546); assay: Inhibition of human partial length RIPK1 (M1 to K305 residues) expressed in bacterial expression system assessed as residual activity at 10 uM by kinome scan method relative to control; summary of the method: as §2
[18] = target: Serine/threonine-protein kinase 32A (Homo sapiens) (UniProt Q8WU08); assay: Inhibition of human full length YANK1 (M1 to L396 residues) expressed in mammalian expression system assessed as residual activity at 10 uM by kinome scan method relative to control; summary of the method: as §1
[19] = target: T1, Serine/threonine-protein kinase mTOR; assay: Inhibition of mTOR in human U87MG cells assessed as suppression of phosphorylation of S6 ribosomal at Ser235/236 residues at 25 nM after 3 hrs by Western blot analysis; type: cell-based; conditions: U87
Summary of the method: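 U87MG cells were seeded at 1×10^6 per well and held overnight at 37 °C, 5% CO2. They were then exposed to a range of inhibitor concentrations for 3 h at 37 °C. Phospho-Akt (Ser473, Thr308), phospho-S6 (Ser235/236) and phospho-4E-BP1 (Thr37/46) were measured by Western blot with GAPDH as loading control. Bands were quantified as mean ± SD of 3 biological replicates against untreated cells.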

[20] = AUC(0 to infinity) in Sprague-Dawley rat at 5 mg/kg, po; type: ADME, organism-based; parameters: time infinity, route oral, dose 5 mg/kg; conditions: in vivo
Summary of the method: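 Male Sprague-Dawley rats (n = 3) given a single oral gavage of 5 mg/kg as a homogeneous opaque suspension in 0.5% methylcellulose; plasma concentration-time curves used to derive mean PK parameters.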

[21] = MRT(0 to infinity) in Sprague-Dawley rat at 5 mg/kg, po; type: ADME, organism-based; conditions: in vivo
Summary of the method: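 Male Sprague-Dawley rats (n = 3) received a single 5 mg/kg oral gavage dose formulated as a suspension in 0.5% methylcellulose. Plasma concentration-time curves were recorded and mean PK parameters derived.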

[22] = target: T1, Serine/threonine-protein kinase mTOR; assay: Inhibition of mTOR in human U87MG cells assessed as suppression of phosphorylation of S6 ribosomal at 25 nM after 3 hrs by Western blot analysis; conditions: U87

Sequence of Phosphatidylinositol 5-phosphate 4-kinase type-2 beta (Homo sapiens) (P78356 whole entry, the tested form may be a part): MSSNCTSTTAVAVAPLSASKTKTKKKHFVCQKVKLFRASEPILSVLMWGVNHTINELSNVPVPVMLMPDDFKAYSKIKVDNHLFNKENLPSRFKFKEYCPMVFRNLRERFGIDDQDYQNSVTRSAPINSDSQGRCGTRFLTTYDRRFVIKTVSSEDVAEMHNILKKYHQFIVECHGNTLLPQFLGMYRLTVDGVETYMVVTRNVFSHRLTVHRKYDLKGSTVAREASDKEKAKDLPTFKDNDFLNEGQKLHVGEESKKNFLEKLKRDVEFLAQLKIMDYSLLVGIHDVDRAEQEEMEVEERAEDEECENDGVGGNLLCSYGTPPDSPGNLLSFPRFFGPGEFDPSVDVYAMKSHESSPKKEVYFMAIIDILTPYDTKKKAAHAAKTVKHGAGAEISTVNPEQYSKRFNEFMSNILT
Sequence of Serine/threonine-protein kinase Nek10 (Homo sapiens) (Q6ZWH5 whole entry, the tested form may be a part): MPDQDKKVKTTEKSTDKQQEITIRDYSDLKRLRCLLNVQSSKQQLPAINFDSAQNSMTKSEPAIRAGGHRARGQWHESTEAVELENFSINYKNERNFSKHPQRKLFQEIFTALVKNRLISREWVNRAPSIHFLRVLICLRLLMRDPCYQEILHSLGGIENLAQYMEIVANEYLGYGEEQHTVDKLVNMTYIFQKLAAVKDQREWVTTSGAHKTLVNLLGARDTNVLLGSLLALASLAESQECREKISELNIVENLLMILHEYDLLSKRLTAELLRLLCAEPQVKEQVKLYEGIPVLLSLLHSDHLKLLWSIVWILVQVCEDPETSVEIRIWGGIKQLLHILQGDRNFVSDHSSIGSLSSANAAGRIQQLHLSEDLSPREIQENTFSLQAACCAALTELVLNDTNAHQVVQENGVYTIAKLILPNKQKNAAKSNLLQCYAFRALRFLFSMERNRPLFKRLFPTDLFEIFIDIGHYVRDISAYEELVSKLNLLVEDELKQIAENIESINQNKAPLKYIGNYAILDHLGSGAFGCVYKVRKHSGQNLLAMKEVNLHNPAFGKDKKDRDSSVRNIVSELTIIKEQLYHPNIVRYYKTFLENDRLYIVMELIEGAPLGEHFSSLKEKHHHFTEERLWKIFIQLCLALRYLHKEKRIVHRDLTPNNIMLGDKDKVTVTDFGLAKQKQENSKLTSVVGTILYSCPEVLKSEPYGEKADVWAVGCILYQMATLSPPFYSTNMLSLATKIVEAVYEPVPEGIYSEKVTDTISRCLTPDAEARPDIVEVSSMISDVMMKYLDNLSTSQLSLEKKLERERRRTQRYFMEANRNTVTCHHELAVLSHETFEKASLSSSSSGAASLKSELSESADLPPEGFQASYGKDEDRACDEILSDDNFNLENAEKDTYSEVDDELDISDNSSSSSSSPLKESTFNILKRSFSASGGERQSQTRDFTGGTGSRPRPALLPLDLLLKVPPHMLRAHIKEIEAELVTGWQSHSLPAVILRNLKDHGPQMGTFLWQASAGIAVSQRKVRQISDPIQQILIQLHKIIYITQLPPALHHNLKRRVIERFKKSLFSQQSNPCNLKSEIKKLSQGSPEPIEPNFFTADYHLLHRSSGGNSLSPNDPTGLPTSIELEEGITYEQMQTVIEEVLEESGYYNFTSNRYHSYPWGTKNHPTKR
Sequence of Receptor-interacting serine/threonine-protein kinase 1 (Homo sapiens) (Q13546 whole entry, the tested form may be a part): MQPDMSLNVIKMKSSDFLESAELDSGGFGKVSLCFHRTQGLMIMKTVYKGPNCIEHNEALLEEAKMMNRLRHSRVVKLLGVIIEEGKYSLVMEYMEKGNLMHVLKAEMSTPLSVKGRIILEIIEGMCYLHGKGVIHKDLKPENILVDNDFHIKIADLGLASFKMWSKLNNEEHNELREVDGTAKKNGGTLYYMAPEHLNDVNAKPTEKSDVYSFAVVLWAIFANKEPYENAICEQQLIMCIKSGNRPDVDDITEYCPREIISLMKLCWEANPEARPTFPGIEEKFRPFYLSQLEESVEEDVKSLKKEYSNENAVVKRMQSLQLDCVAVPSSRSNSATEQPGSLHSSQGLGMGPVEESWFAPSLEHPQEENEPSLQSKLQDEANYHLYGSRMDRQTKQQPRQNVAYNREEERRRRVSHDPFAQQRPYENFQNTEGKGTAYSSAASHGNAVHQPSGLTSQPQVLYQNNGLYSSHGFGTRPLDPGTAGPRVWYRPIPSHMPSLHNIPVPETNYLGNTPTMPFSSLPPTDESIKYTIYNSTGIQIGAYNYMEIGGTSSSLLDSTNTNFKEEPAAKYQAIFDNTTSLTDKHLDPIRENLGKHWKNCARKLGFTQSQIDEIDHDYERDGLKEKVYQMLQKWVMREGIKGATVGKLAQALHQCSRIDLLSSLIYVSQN
Sequence of Phosphatidylinositol 4-phosphate 5-kinase type-1 gamma (Homo sapiens) (O60331 whole entry, the tested form may be a part): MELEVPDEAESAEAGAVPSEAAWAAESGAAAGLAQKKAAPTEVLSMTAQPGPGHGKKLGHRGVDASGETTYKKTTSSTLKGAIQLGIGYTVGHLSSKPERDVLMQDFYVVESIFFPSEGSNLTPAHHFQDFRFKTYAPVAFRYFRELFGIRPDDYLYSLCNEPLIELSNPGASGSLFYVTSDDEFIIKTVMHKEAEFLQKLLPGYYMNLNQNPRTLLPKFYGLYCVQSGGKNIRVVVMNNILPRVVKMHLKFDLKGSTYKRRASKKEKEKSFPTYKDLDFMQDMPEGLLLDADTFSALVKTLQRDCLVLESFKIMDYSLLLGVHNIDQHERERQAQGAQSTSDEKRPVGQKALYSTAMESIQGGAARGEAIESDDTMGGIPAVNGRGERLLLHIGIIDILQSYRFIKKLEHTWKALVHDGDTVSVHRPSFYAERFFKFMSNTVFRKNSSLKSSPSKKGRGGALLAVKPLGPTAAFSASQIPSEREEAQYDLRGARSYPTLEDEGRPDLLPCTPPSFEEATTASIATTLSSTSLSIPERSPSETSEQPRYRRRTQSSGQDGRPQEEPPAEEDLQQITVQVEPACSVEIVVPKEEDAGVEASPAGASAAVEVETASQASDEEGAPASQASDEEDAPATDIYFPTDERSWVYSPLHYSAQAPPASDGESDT
Sequence of Phosphatidylinositol 4-phosphate 5-kinase type-1 alpha (Homo sapiens) (Q99755 whole entry, the tested form may be a part): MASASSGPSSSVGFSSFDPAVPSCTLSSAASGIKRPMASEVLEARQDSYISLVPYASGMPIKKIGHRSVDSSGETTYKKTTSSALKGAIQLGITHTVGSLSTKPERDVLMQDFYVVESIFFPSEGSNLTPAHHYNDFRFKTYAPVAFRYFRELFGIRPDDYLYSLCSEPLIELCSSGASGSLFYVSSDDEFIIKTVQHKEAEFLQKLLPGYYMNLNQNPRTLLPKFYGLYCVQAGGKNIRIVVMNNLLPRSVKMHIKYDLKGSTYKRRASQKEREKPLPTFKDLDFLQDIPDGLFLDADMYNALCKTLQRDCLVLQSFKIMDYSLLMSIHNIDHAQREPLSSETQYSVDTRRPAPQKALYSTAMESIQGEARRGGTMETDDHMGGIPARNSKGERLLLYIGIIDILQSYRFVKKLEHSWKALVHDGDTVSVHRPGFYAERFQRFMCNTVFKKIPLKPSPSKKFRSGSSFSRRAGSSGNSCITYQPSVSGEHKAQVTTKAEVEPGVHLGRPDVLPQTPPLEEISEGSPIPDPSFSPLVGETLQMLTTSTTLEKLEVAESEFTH
Sequence of Ephrin type-B receptor 6 (Homo sapiens) (O15197 whole entry, the tested form may be a part): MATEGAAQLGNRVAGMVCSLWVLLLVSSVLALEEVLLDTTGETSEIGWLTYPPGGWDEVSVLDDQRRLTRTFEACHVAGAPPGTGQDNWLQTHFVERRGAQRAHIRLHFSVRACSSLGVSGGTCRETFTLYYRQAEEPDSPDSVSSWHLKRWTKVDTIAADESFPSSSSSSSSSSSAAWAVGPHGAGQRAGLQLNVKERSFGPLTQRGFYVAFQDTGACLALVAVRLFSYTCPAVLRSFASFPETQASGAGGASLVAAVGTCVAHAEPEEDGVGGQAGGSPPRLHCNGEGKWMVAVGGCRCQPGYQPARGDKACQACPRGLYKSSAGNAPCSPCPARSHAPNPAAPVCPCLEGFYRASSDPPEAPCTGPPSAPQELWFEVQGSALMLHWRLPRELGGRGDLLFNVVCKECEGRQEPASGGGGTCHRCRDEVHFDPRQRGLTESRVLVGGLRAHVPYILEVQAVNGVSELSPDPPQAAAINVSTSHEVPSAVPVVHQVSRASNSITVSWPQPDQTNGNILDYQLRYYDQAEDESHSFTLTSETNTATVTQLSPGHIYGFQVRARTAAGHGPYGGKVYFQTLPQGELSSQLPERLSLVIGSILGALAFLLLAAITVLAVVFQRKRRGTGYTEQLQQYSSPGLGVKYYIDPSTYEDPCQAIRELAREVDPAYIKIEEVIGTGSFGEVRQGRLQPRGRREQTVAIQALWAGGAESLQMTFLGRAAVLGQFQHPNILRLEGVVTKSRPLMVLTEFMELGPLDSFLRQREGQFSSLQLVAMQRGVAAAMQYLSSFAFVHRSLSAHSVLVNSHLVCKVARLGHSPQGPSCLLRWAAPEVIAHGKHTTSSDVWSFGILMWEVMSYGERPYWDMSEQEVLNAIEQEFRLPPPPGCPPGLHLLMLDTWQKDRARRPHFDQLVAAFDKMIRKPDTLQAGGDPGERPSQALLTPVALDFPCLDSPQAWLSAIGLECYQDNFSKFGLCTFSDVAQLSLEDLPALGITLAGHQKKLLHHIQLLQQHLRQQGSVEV
Sequence of Dual specificity mitogen-activated protein kinase kinase 5 (Homo sapiens) (Q13163 whole entry, the tested form may be a part): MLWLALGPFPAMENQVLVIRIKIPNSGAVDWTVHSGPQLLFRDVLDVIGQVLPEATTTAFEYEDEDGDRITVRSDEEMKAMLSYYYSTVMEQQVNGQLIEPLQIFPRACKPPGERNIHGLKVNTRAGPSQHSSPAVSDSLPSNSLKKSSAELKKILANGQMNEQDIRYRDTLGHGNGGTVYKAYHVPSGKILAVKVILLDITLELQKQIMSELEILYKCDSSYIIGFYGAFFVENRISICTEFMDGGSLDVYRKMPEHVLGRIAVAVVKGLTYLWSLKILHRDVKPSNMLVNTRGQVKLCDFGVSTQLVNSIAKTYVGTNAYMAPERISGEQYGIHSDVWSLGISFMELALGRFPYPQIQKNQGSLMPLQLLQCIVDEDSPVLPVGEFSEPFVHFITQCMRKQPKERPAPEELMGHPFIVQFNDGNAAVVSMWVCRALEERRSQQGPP

COc1ncc(-c2ccc3nccc(/C(C)=C/C(=O)N4CCN(C)CC4)c3c2)cc1NS(=O)(=O)c1ccc(F)cc1F
GI50 (U-87 MG): 140 nM
IC50 [1]: 0.67 nM
IC50 [2]: 1.3 nM
Activity [3]: 100%
Activity [4]: 82%
Activity [5]: 11%
Activity [6]: 100%
Activity [7]: 54%
Activity [8]: 22%
Activity [9]: 63%
Activity [10]: 0%
Activity [11]: 61%
Activity [12]: 78%
Activity [13]: 45%
Activity [14]: 35%
Activity [15]: 9.4%
Activity [16]: 70%
Activity [17]: 87%
Activity [18]: 84%
inhibition [19]: Active
AUC(0-inf) [20]: 1450 ng·h/mL
MRT inf [21]: 2.57 h
inhibition [22]: Active
